# Assay results: publication PMC7610887 (Journal of psychopharmacology (Oxford, England), 2019)
# Values joined by “and” are separate entries in the source; they are usually repeats but may differ in a detail not shown here. Equal values may be shown once. Read-outs that look alike come from different tables or passages of the source.
# What was measured:
# [1] = 6-week GLP Safety and Toxicity study of UoS12258, cynomolgus monkey; format: in vivo; details: cynomolgus monkey, in vivo, po
# [2] = test system: cynomolgus monkeys; test: as above; format: in vivo; details: 6-week GLP
# [3] = test system: rats; test: 6-week GLP Safety and Toxicity study of UoS12258, rat; format: in vivo
# [4] = test system: native neuronal AMPARs in rat cultured hippocampal neurons; details: rat primary hippocampal neurons; ref Ward et al., 2017; cited from earlier work
# [5] = test system: rats; details: p.o.; ref Ward et al., 2017; cited from earlier work
# [6] = test system: Male Wistar rats; details: p.o.; ref Ward et al., 2017; cited from earlier work
# [7] = test system: male Lister Hooded rats; details: ref Ward et al., 2017, cited from earlier work
# [8] = molecular target: Homomeric human GluA1 flip isoform (hGluA1i) (Homo sapiens, UniProt P42261); test: Intracellular Ca2+ influx assay; format: cell-based; details: relative to positive control LY404187
# Sequence of Homomeric human GluA1 flip isoform (hGluA1i) (P42261 19-906 isoform P42261-2 limits assumed): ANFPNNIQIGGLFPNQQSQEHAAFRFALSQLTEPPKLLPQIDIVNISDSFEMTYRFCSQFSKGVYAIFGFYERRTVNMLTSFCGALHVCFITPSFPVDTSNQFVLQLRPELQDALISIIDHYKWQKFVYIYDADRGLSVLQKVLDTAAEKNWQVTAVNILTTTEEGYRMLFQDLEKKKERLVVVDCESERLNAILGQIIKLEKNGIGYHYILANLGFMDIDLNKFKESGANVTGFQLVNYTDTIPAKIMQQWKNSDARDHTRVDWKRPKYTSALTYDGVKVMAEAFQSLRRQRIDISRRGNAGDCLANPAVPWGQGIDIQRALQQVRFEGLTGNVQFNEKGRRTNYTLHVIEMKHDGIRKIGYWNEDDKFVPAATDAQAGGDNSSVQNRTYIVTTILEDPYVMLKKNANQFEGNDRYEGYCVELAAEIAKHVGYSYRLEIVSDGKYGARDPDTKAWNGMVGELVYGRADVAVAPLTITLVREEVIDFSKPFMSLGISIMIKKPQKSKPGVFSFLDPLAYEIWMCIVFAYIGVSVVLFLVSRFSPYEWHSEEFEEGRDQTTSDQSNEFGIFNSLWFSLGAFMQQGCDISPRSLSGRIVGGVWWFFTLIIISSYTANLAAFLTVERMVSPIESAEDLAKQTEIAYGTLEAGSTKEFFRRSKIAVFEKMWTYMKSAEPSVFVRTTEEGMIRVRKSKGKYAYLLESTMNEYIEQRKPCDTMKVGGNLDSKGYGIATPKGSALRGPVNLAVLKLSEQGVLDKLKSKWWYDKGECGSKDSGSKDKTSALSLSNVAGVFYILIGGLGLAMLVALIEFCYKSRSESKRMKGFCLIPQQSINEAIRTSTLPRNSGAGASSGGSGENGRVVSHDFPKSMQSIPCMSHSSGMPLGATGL
# Outline: (§1)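 AMPA receptor flip isoforms expressed in HEK-293 cells: hGluA1i, hGluA3i, hGluA4i and rat GluA2i by lipofectamine transient transfection, and hGluA2i stably. All were Q-unedited in TM2. Cells were seeded on poly-D-lysine 2 days before assay and loaded with Fluo-4AM (2 μM final) for 60 min in the dark in HEPES buffer, pH 7.3. Test compound (1:3 serial dilution) was added with glutamate (100 μM final), and FLIPR fluorescence was read. Maximum response was scaled to LY404187 run on each plate.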
# [9] = molecular target: hGluA2i AMPAR (Homo sapiens, UniProt P42262); test: Intracellular Ca2+ influx assay; format: cell-based
# Sequence of hGluA2i AMPAR (P42262 25-883 isoform P42262-2 limits assumed): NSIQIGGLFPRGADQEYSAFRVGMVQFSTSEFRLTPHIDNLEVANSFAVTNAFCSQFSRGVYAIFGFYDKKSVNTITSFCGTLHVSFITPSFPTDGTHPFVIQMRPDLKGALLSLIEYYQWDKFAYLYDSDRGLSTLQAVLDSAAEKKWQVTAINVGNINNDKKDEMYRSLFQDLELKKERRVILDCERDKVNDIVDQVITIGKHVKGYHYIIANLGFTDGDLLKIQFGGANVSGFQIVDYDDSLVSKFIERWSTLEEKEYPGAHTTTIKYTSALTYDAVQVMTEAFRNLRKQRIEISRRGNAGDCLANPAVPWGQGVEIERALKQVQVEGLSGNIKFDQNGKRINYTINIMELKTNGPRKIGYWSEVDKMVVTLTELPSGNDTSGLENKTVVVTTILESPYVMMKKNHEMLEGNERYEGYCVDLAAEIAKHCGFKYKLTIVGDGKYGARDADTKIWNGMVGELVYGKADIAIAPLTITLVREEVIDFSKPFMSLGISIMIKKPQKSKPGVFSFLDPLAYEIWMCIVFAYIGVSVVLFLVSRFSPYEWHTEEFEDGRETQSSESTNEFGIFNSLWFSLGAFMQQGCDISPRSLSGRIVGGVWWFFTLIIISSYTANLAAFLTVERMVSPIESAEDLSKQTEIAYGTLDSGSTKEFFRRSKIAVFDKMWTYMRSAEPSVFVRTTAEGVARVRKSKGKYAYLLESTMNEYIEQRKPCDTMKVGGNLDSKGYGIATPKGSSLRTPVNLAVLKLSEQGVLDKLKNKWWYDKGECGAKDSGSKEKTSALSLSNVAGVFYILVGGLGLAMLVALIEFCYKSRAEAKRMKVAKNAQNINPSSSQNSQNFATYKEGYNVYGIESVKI
# Outline: as §1
# [10] = molecular target: hGluA3i AMPAR (Homo sapiens, UniProt P42263); test: Intracellular Ca2+ influx assay; format: cell-based
# Sequence of hGluA3i AMPAR (P42263 29-894 isoform P42263-2 limits assumed): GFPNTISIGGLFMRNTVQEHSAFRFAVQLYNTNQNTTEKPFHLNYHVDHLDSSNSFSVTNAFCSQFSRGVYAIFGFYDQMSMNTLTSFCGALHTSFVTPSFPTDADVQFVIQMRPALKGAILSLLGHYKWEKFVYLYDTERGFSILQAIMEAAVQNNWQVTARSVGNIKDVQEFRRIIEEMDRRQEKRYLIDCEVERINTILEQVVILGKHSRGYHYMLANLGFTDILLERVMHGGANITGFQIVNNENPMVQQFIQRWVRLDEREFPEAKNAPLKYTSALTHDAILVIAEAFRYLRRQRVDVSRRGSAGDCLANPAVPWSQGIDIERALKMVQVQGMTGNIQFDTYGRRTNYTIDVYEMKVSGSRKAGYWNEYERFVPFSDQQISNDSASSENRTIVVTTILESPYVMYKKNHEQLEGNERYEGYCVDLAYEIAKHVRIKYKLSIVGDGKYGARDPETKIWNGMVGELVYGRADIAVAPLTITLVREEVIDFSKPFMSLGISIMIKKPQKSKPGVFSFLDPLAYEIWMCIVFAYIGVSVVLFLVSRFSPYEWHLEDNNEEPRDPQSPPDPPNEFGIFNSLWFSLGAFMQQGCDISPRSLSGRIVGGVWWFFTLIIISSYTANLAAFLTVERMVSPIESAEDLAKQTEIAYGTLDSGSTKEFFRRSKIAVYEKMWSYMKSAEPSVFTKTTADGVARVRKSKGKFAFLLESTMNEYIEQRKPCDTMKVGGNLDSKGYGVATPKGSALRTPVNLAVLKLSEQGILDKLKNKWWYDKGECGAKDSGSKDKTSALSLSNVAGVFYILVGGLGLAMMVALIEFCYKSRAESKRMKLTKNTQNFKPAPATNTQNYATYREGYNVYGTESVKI
# Outline: as §1
# [11] = molecular target: hGluA4i AMPAR (Homo sapiens, UniProt P48058); test: Intracellular Ca2+ influx assay; format: cell-based
# Sequence of hGluA4i AMPAR (P48058 21-902): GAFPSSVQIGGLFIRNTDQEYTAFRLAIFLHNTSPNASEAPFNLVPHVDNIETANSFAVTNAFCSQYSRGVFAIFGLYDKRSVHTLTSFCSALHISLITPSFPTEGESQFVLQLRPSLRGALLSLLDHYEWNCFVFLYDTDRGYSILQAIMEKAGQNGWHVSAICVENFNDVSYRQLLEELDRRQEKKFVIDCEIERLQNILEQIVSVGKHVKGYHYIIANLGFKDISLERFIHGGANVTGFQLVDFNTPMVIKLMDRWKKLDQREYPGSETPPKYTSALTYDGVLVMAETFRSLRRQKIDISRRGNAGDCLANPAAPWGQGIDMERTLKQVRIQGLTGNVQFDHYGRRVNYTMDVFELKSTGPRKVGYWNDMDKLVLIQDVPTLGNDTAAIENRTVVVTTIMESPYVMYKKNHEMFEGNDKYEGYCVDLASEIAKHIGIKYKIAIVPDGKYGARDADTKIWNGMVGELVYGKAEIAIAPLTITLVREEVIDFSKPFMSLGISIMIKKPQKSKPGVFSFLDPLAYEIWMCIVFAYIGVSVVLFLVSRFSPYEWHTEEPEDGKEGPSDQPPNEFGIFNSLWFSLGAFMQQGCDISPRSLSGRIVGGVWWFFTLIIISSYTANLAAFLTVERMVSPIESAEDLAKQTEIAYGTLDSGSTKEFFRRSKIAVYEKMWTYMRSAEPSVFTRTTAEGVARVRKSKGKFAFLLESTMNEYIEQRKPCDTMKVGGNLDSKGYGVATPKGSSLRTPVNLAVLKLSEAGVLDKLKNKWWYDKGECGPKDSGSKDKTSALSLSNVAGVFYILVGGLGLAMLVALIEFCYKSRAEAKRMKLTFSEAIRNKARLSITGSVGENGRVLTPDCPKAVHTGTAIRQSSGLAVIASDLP
# Outline: as §1
# [12] = molecular target: rat GluA2i AMPAR (Rattus norvegicus, UniProt P19491); test: Intracellular Ca2+ influx assay; format: cell-based
# Sequence of rat GluA2i AMPAR (P19491 22-883 isoform P19491-2 limits assumed): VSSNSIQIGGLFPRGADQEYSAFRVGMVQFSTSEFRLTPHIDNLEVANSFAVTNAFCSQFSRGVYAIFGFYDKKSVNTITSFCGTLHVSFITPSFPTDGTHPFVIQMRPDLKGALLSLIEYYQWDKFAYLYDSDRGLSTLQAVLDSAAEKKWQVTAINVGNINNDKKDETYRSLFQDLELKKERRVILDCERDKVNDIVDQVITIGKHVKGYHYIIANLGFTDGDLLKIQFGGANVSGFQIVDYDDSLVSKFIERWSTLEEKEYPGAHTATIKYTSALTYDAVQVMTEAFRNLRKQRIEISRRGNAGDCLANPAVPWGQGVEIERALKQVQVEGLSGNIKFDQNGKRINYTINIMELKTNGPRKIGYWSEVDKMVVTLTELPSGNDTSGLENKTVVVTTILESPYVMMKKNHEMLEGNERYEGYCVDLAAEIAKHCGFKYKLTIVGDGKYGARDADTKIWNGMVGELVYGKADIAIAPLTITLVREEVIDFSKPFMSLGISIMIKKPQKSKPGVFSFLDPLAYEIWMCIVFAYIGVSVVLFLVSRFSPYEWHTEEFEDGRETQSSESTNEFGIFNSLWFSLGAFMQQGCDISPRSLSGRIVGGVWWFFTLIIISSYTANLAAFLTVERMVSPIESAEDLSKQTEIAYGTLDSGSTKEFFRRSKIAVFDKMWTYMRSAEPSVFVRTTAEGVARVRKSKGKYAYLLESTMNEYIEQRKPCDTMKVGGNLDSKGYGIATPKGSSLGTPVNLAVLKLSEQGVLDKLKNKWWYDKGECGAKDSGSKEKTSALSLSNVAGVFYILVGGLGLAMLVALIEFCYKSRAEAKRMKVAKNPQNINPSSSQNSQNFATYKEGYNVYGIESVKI
# Outline: as §1
# [13] = test system: Heteromeric hGluN1A/GluN2B NMDARs; test: Ca2+ flux assay or whole-cell patch clamp, NMDAR; format: cell-based, human; details: Ca2+ flux assay or whole-cell patch clamp (data not shown)
# Outline: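 HEK-293 cells were transduced with hGluN1A and hGluN2B BacMam vectors in the presence of 500 μM ketamine, then plated on poly-D-lysine, still with 500 μM ketamine, for 24 h. In the Ca2+ flux format, cells were loaded with Fluo-4AM (2 μM final) for 60 min, washed, then given test compound (1:3 serial dilution) plus glutamate (100 μM final), with FLIPR fluorescence read-out.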
# [14] = test system: Homomeric hGluK1 kainate receptors; test: Ca2+ flux assay or whole-cell patch clamp, GluK1; format: cell-based, human; details: Ca2+ flux assay or whole-cell patch clamp (data not shown)
# Outline: (§2)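 Kainate receptors in HEK cells: hGluK1 (Q-unedited) by lipofectamine transient transfection, hGluK2 stably expressed. Cells were seeded 24 h before assay. In the Ca2+ flux format, cells were loaded with Fluo-4AM (2 μM final) for 60 min in the dark, washed, then given test compound (1:3 serial dilution) plus glutamate (100 μM final), with FLIPR fluorescence read-out.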
# [15] = test system: Human GluK2 receptors; test: Ca2+ flux assay or whole-cell patch clamp, GluK2; format: cell-based; details: Ca2+ flux assay or whole-cell patch clamp (data not shown)
# Outline: as §2
# [16] = molecular target: hGluA2 AMPARs (Homo sapiens, UniProt P42262); test: Recombinant receptor whole-cell electrophysiology; format: cell-based; details: 1 mM glutamate
# Sequence of hGluA2 AMPARs (P42262 25-883 isoform P42262-2 limits assumed): as the sequence (P42262 25-883 isoform P42262-2 limits assumed) above
# Outline: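 HEK cells stably expressing hGluA2 were plated on poly-D-lysine coverslips and used 1-2 days later. Perforated-patch whole-cell recording at -60 mV used 2-5 MΩ pipettes, NaCl/HEPES external solution (pH 7.35) and CsCl/EGTA internal solution (pH 7.3). Glutamate (1 mM) was applied by fast perfusion for 2 s every 30 s, with or without test compound. Responses were related to the current from 1 mM glutamate alone.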
# [17] = test system: native neuronal AMPARs in rat cultured hippocampal neurons; test: Native receptor electrophysiology in cultured hippocampal neurons; format: cell-based
# Outline: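 Hippocampi from embryonic rats were trypsinised (0.05%, 30 min, 37 °C), dissociated and grown in Neurobasal/B27 for 5-13 days. Whole-cell voltage clamp was held at -70 mV, with AMPA (30 μM) applied for 2 s every 30 s by fast perfusion, with test compound at 1 nM-10 μM. Charge transfer, desensitisation and deactivation were compared with AMPA alone by paired t-test.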
# [18] = In vivo electrophysiology, dentate gyrus population spike; set-up: species or system rat; details: male, Lister hooded, rat, brain, iv
# [19] = test system: anaesthetised rats; test: as above; set-up: species or system rat; details: 10 mg/kg i.v.; vehicle 70%
# [20] = test system: Male Wistar rats; test: Passive avoidance, scopolamine-induced deficit; format: in vivo, rat
# [21] = 7-day dose-range finding study, rat; format: in vivo; details: rat, plasma, po, 1600 mg/kg
# [22] = test system: rat; test: 7-day dose-range finding study, rat; format: in vivo; details: doses of up to 1,600 mg/kg, 7-day
# [23] = test system: dog; test: 7-day dose-range finding study, dog; format: in vivo; details: doses of up to 1,000 mg/kg
# [24] = 4-week GLP safety assessment study, rat; format: in vivo; details: rat, plasma, po, 800 mg/kg
# [25] = test system: rat; test: 4-week GLP safety assessment study, rat; format: in vivo
# [26] = test system: dog; test: 4-week GLP safety assessment study, dog; format: in vivo
# [27] = Solubility; format: physicochemical
# [28] = test system: pregnane X receptor; test: Pregnane X receptor activation; details: linked to a potential for drug-drug interactions
# [29] = Novel object recognition; details: rat, in vivo, 0.1 mg/kg, 0.1 mg/kg p.o. sub-chronic
# [30] = test system: rats; test: Novel object recognition; details: p.o.
# [31] = Maximal electroshock threshold; details: male, Lister Hooded, rat, brain, oral, 30 mg/kg
# [32] = test system: male Lister Hooded rats; test: Maximal electroshock threshold
# [33] = relative to positive control LY404187
compound,measurement,setting,value
"CC(C)S(=O)(=O)N[C@H]1Cc2ccc(-c3ccc(F)nc3)cc2C1 [UoS12258, N-[(2S)-5-(6-fluoro-3-pyridinyl)-2,3-dihydro-1H-inden-2-yl]-2-propanesulfonamide]",NOAEL at 6 weeks,[1],2.5 mg/kg
same,dose at which convulsions were observed,[2],4 mg/kg
same,dose at which convulsions were observed,[3],10 mg/kg
same,maximal potentiation in the charge transfer,[4],310%
same,"MED, NOR following sub-chronic dosing",[5],0.01 mg/kg
same,"MED, acute-dosing NOR",[5],0.3 mg/kg
same,"MED, reversal of scopolamine-induced deficit",[6],3 mg/kg
same,brain exposure,[7]; 100 mg/kg p.o.,around 5.0 μg/g
same,proconvulsant effect in MEST,[7]; 100 mg/kg p.o.,comparable to that of the positive control picrotoxin
same,proconvulsant dose in MEST,[7]; p.o.,10 mg/kg
"O=C(c1ccc(-n2nc(C(F)(F)F)c3c2CCCC3)cc1)N1CCCC1 [MDI-222, 1-[4-(1-pyrrolidinylcarbonyl)phenyl]-3-(trifluoromethyl)-4,5,6,7-tetrahydro-1H-indazole]",Max. % response,[8],30 ± 2 (4) %
same,EC50,[9],5 µM
same,Max. % response,[9]; [33],123 ± 7% and 123 ± 7 (9) %
same,EC50,[10],31.6 µM
same,Max. % response,[10]; [33],53 ± 3 (3) %
same,EC50,[11],7.94 µM
same,Max. % response,[11]; [33],76 ± 1 (4) %
same,EC50,[12],3.98 µM
same,Max. % response,[12]; [33],76 ± 8 (4) %
same,effect on glutamate-induced currents,[13],no effects
same,effect on glutamate-induced currents,[14],no effects
same,effect on glutamate-induced currents,[15],no effects
same,potentiation of glutamate-evoked charge transfer (area under the curve),[16]; 100 nM,121 ± 7%
same,potentiation of glutamate-evoked charge transfer (area under the curve),[16]; 10 μM,702 ± 40%
same,"Charge transfer, normalised to AMPA alone",[17]; 1 nM,1.14 ± 0.05
same,"Deactivation, normalised to AMPA alone",[17]; 1 nM,1.06 ± 0.04
same,"Desensitisation, normalised to AMPA alone",[17]; 1 nM,0.77 ± 0.10
same,"Charge transfer, normalised to AMPA alone",[17]; 10 nM,1.37 ± 0.09
same,"Deactivation, normalised to AMPA alone",[17]; 10 nM,1.19 ± 0.15
same,"Desensitisation, normalised to AMPA alone",[17]; 10 nM,0.81 ± 0.05
same,"Charge transfer, normalised to AMPA alone",[17]; 100 nM,1.33 ± 0.12
same,"Deactivation, normalised to AMPA alone",[17]; 100 nM,1.29 ± 0.17
same,"Desensitisation, normalised to AMPA alone",[17]; 100 nM,0.76 ± 0.03
same,"Charge transfer, normalised to AMPA alone",[17]; 1 μM,1.28 ± 0.14
same,"Deactivation, normalised to AMPA alone",[17]; 1 μM,1.33 ± 0.17
same,"Desensitisation, normalised to AMPA alone",[17]; 1 μM,0.72 ± 0.04
same,"Charge transfer, normalised to AMPA alone",[17]; 10 μM,1.62 ± 0.15
same,"Deactivation, normalised to AMPA alone",[17]; 10 μM,2.79 ± 0.43
same,"Desensitisation, normalised to AMPA alone",[17]; 10 μM,0.25 ± 0.08
same,increase in charge transfer (maximal potentiation),[17]; 10 μM,62%
same,"minimum effective concentration, charge transfer",[17]; AMPA 30 μM,1 nM
same,"minimum effective concentration, desensitisation",[17]; AMPA 30 μM,10 nM
same,inward current when applied in the absence of AMPA,[17]; no agonist,did not invoke an inward current
same,concentration at 20 min,[18],11600 ng/g
same,dentate gyrus population spike amplitude,[19],139 % of baseline
same,"MED, reversal of scopolamine-induced deficit",[20]; p.o.,10 mg/kg
same,Cmax,[21],~15000 ng/mL
same,convulsions / tolerability,[22],did not produce convulsions
same,convulsions / tolerability,[23],did not produce convulsions
same,Cmax,[24],13 to 17000 ng/mL
same,"systemic exposure on Day 28 relative to Day 1, fold lower",[25]; 4-week study,up to 6 fold
same,convulsions,"[25]; highest dose 800 mg/kg, 4-week GLP",no convulsions observed
same,"systemic exposure on Day 28 relative to Day 1, fold lower",[26]; 4-week study,≤ 9 fold
same,convulsions,"[26]; highest dose 1,000 mg/kg, 4-week GLP",no convulsions observed
same,solubility,[27],poor solubility
same,pregnane X receptor,[28],activation
same,concentration at 30 min,[29]; mean blood level,7 ng/mL
same,concentration at 30 min,[29]; mean brain level,9 ng/g
same,"minimal effective dose (D2 index), acute",[30]; acute single-dose,0.3 mg/kg
same,"minimal effective dose, sub-chronic",[30]; sub-chronic (7-day) dosing,0.1 mg/kg
same,concentration at 0.5 h,[31],~4700 ng/g
same,brain drug concentration,[32]; 30 mg/kg p.o.,approximately 4.7 μg/g
same,CC50 lower than vehicle-treated rats,"[32]; 3, 10 and 30 mg/kg p.o.",10-15%
same,effect on seizure threshold,[32]; up to 30 mg/kg p.o.,did not significantly affect the seizure threshold
"CN1[C@@H]2C[C@@H](OC(=O)[C@H](CO)c3ccccc3)C[C@H]1[C@@H]1O[C@@H]12 [scopolamine, reference compound]",step-through latency,"[20]; scopolamine 1 mg/kg i.p., vehicle 457 ± 83 s",157 ± 46 s
